A short description of series [1]: melting temperature; fluorescence melt of hairpins on a sequencing array, two-state fit, raised by 9.35 °C to match UV melts. As to conditions: sodium 0.088 M. Summed up: (§1)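 Cy3 fluorescence of library hairpins on a sequenced MiSeq flow cell, with annealed Cy3 and quencher oligos, was imaged in 50 mM Na-HEPES pH 8.0, 25 mM NaCl in 2.5 °C steps up to 60 °C. Signals were normalised to pre-quench Cy3 and to control variants. Melting temperature and folding enthalpy came from bootstrapped two-state fits, inverse-variance combined over four replicates. Fitted temperatures were raised by 9.35 °C to match UV melts.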

Series [2] can be described thus: folding enthalpy; higher = less favourable; fluorescence melt of hairpins on a sequencing array, two-state fit. As to conditions: sodium 0.088 M. Summed up:
as §1

37 sequences from the array DNA melting data of Ke et al. (doi:10.1101/2024.01.08.574731) can be followed below.

As for GGACGCGGAAACACGTCC (((((.(....).))))), the Tm in series [1] came out at 54.8 °C. In addition, in series [2], the folding enthalpy is -38.9 kcal/mol.

As to GCCGGCCCGAAAGGGGGC (((..(((....)))))), the Tm in series [1] was found to be 58.3 °C. Further, the folding enthalpy in series [2] is -11.3 kcal/mol.

Turning to GGACGTGGAAACATGTCC ((((.((....)).)))), the Tm in series [1] worked out at 53.7 °C. The folding enthalpy in series [2] is -38.5 kcal/mol.

Turning to CGAGCCCGGAAACGGTCG (((..(((....)))))), the Tm in series [1] worked out at 37.5 °C. Moreover, in series [2], the folding enthalpy was -20.9 kcal/mol.

For GCCCCCCGAAAGGGAGGC (((.(((....))).))), the Tm in series [1] turned out to be 67 °C. For the same sequence, the folding enthalpy in series [2] is -29.8 kcal/mol.

In the case of GATCCCTTAAGGGATC ((((((....)))))), in series [1], the Tm came to 65.6 °C. Also, in series [2], the folding enthalpy was -39.4 kcal/mol.

For GCAGCGTCGAAAGACTGC (((..(((....)))))), in series [1], the Tm was found to be 44.4 °C. For the same sequence, in series [2], the folding enthalpy is -14 kcal/mol.

As for GTTTACGGAAACGTGAAC (((.(((....))).))), the Tm in series [1] came out at 46 °C. In addition, in series [2], the folding enthalpy is -27.7 kcal/mol.

Consider GACGTGCGAAAGCAAGTC (((.(((....))).))), for which the Tm in series [1] stood at 60.5 °C. The folding enthalpy in series [2] was -31.5 kcal/mol.

Turning to CGCACGGAAACGTCGCG ((((((....))).))), the Tm in series [1] came out at 51.1 °C. Moreover, the folding enthalpy in series [2] is -35.8 kcal/mol.

For GCAGGGCGAAAGCCCAGC ((.((((....)))).)), the Tm in series [1] was 68.2 °C. Besides, the folding enthalpy in series [2] was -19.5 kcal/mol.

On to GAGCCCCGAAAGGGCCTC (((.(((....))).))), for which the Tm in series [1] is 47.3 °C. Further, in series [2], the folding enthalpy is -14.6 kcal/mol.

For the sequence GGGTGCGGAAACACACCC (((((.(....).))))), in series [1], the Tm came out at 54.8 °C. The folding enthalpy in series [2] was -37.6 kcal/mol.

For the sequence GGGTGCGGAAACGCACTC (.(((((....))))).), the Tm in series [1] came out at 59.4 °C. Besides, in series [2], the folding enthalpy was -12 kcal/mol.

As for GGACCTGGAAACAGGTTC (.(((((....))))).), in series [1], the Tm is 52.7 °C. The folding enthalpy in series [2] was -27.5 kcal/mol.

GAATCTGGAAACAGACTC ((.((((....)))).)): the Tm in series [1] was determined as 29.1 °C. In series [2], the folding enthalpy is -17.7 kcal/mol.

Take GATCCGCGTACGGATC ((((((....)))))): in series [1], the Tm was 60.4 °C. The folding enthalpy in series [2] was -35.3 kcal/mol.

Turning to CGGGCGGAAACGCGCCG ((((((....))).))), the Tm in series [1] turned out to be 55.5 °C. For the same sequence, the folding enthalpy in series [2] is -16.6 kcal/mol.

As to GCTCGGGGAAACCTGAGC ((((.((....)).)))), the Tm in series [1] is 59.3 °C. Moreover, the folding enthalpy in series [2] was -35.1 kcal/mol.

On to GCGCGGGGAAACCCACGC (((.(((....))).))), for which the Tm in series [1] amounted to 61.6 °C. In addition, the folding enthalpy in series [2] was -35 kcal/mol.

Take GTAACGCGAAAGCGGTAC (((.(((....))).))): in series [1], the Tm was found to be 65.3 °C. The folding enthalpy in series [2] was -27.1 kcal/mol.

With GGCGATACGAAAGTAGCC (((..(((....)))))), in series [1], the Tm was found to be 49.5 °C. The folding enthalpy in series [2] was -23.3 kcal/mol.

Regarding GACCATGGAAACACGGTC ((((.((....)).)))), the Tm in series [1] was 42.5 °C. Further, the folding enthalpy in series [2] is -31.7 kcal/mol.

On to GATCATATAGATGATC ((((((....)))))), for which, in series [1], the Tm stood at 45.6 °C. The folding enthalpy in series [2] is -36.2 kcal/mol.

Consider GGTACCGGAAACAGTACC (((((.(....).))))), for which the Tm in series [1] was 39.9 °C. For the same sequence, the folding enthalpy in series [2] is -31.1 kcal/mol.

Consider GTATCAGCGAAAGCTTAC (((..(((....)))))), for which the Tm in series [1] came to 26.3 °C. The folding enthalpy in series [2] is -8.4 kcal/mol.

Take GATCGCTAAGGCGATC ((((((....)))))): in series [1], the Tm came out at 67.8 °C. Further, the folding enthalpy in series [2] was -39.2 kcal/mol.

For the sequence GGCAAAGGAAACTTTGCC (((((((....))))))), the Tm in series [1] stood at 62.7 °C. Besides, the folding enthalpy in series [2] was -40.7 kcal/mol.

Consider GCATCGCGAAAGCTTTGC (((..((....))..))), for which the Tm in series [1] was 41.2 °C. Moreover, the folding enthalpy in series [2] was -18.6 kcal/mol.

In the case of GTCTACCGAAAGGTGGAC (((.(((....))).))), the Tm in series [1] is 60.6 °C. Besides, the folding enthalpy in series [2] was -41.5 kcal/mol.

With GATAGGGGAAACTCTATC (((((.(....).))))), the Tm in series [1] is 35.7 °C. The folding enthalpy in series [2] is -31.2 kcal/mol.

As to GCTCGCCGAAAGGCAAGC (((.(((....))).))), the Tm in series [1] came to 54.7 °C. The folding enthalpy in series [2] was -29.1 kcal/mol.

Turning to CGAGACCGGAAACGGTCG (((..(((....)))))), in series [1], the Tm worked out at 57.1 °C. Moreover, in series [2], the folding enthalpy was -23.4 kcal/mol.

As for GCCGAGCGAAAGCTACGC ((..(((....)))..)), in series [1], the Tm is 45.8 °C. Besides, the folding enthalpy in series [2] was -12.1 kcal/mol.

Regarding GATCGATCAGTCGATC ((((((....)))))), the Tm in series [1] is 51.1 °C. The folding enthalpy in series [2] was -43.1 kcal/mol.

With GCGTTATTACGC ((((....)))), the Tm in series [1] was determined as 53.9 °C. In series [2], the folding enthalpy was -26 kcal/mol.

As for GCCGCTGGAAACAGCAGC ((.((((....)))).)), the Tm in series [1] amounted to 50.1 °C. Further, the folding enthalpy in series [2] is -20.1 kcal/mol.
